Source: paper PMC11443182 (Science signaling, 2024)
Entries after “also recorded” stand apart in the source; their conditions may differ.

What was measured:
[1] = test system: WT and mutant AT1Rs (p-ERK/t-ERK) in GqKO cells; assay: ERK phosphorylation Western blot, HEK293 GqKO cells, WT and mutant AT1Rs; format: cell-based, human; conditions: for ERK activation in GqKO cells: HEK293 GqKO cells vs WT cells, AngII 1 μM, TRV023 10 μM, Telm 10 μM
Outline: (§1)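 Receptor constructs (plasmid amounts adjusted to equalise receptor expression by radioligand binding) transfected with lipofectamine 2000 into cells grown in MEM with 10% FBS. […] RIPA lysis with protease/phosphatase inhibitors, 1 h at 4°C. SDS-PAGE/PVDF; phospho-ERK1/2 (1:1000) normalised to total ERK1/2 (1:2000).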

AT1R WT / GRK2 = assay: GRK2 recruitment BRET assay, WT AT1R; format: cell-based, human; conditions: GRKΔ4 cells; AngII 1 μM, TRV023 10 μM; 5 min
Outline: (§2)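 GRK2/3/5/6-null HEK293 cells were PEI-transfected with WT or mutant AT1R-Rluc8 (DNA adjusted to match expression) plus 1 µg C-terminally YFP-tagged GRK2. After 24 h they were plated at 50,000/well in 2% FBS starvation MEM. […] Plates were read at 37 °C (530/480 nm), and net BRET was taken as ligand minus vehicle.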

[2] = test system: AT1R mutants (Ca2+ response); assay: FLIPR Ca2+ assay, AT1R mutants; format: cell-based, human; conditions: HEK293T cells; AngII serial doses, 37 °C; AUC; n=5
Outline: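 HEK293T cells (500,000/well) were transfected 24 h after seeding with WT, or adjusted amounts of PROX or MID AT1R giving equal expression. Next day they were replated at 50,000/well overnight and loaded with Calcium 6 dye 2 h at 37 °C.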

[3] = test system: AT1R C-terminal tail mutants (PROX, MID, DIST, NULL); assay: β-arrestin recruitment BRET assay, AT1R C-terminal tail mutants; format: cell-based, human; conditions: HEK293 cells, 10 min, 37 °C, N=5
AT1R / β-arrestin = conditions: receptor "pre-phosphorylated"; AngII vs TRV023; cited from earlier work
WT AT1R [4] = assay: Intramolecular FlAsH BRET; format: cell-based, human; conditions: HEK293 cells, AngII 1 μM, TRV023 10 μM, 10 min, N=4
Outline: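 HEK293 cells were Fugene HD-cotransfected with 1.5 µg AT1R and 0.1 µg of each rLuc–β-arrestin2–FlAsH construct. At 48 h cells in HBSS were labeled with 2.5 µM TC-FlAsH (or mock) for 30 min at RT, washed in BAL buffer and plated at 100,000/well. […] Six readings were taken (440–480 / 525–585 nm). Net BRET was calculated after mock-label and vehicle subtraction; N=4.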

[5] = test system: AT1R C-terminal tail mutants (PROX, MID, DIST, NULL); assay: DiscoverX active endocytosis assay; format: cell-based, human; conditions: U2OS cells; β-arrestin2-EA; 3 h 37 °C; chemiluminescence; N=3
Outline: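 U2OS cells stably expressing β-arrestin2-EA and endosome-localized PK were transfected with WT or mutant AT1R, replated next day at 35,000 cells/well, and treated with ligands 3 h at 37 °C two days post-transfection. PathHunter detection reagents were added with 1 h RT incubation, then β-gal complementation chemiluminescence was read. Results are expressed as fold of untreated cells.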

[6] = test system: FLAG-tagged human WT AT1R; format: cell-based; conditions: AngII 1 μM, TRV023 10 μM, 10 min, N=5
Outline: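 Expi293F cells with inducible N-terminal FLAG-human AT1R (~2.5×10^6 density) were induced 30–36 h with doxycycline 4 µg/mL plus 5 mM butyrate, with expression checked by radioligand binding. […] Receptor was solubilized in MNG/CHS buffer with 1 µM losartan and PhosSTOP, purified on M1 anti-FLAG (EDTA/FLAG-peptide elution), TCA-precipitated, then reduced (TCEP) and alkylated (iodoacetamide) in 8 M urea/EPPS pH 8.5.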

AT1R mutants (Gq) = assay: G protein activation TRUPATH BRET assay; format: cell-based, human; conditions: AngII concentration response; any of the AT1R mutants
WT AT1R [7] = assay: β-arrestin recruitment BRET assay, WT AT1R; format: cell-based, human; conditions: HEK293 cells; WT AT1R-RLuc8, β-arrestin2-eGFP; 10 min, 37 °C; N=5
[8] = test system: WT and mutant AT1Rs (nuclear ERK activity); assay: Nuclear ERK BRET; format: cell-based, human
WT AT1R (p-ERK/t-ERK) = assay: ERK phosphorylation Western blot, HEK293 cells, WT AT1R; format: cell-based, human; conditions: AngII 1 μM, TRV023 10 μM, 10 min, N=8-9
Outline: as §1

AT1R mutants / GRK2 = assay: GRK2 recruitment BRET assay, AT1R mutants; format: cell-based, human; conditions: GRKΔ4 cells; AngII 1 μM, TRV023 10 μM; 5 min
Outline: as §2

[9] = test system: AT1R C-terminal tail mutants (PROX, MID, DIST, NULL); assay: β-arrestin1 endocytosis BRET assay, AT1R mutants; format: cell-based, human; conditions: HEK293 cells; β-arrestin1-RlucII/FYVE; 25 min 37 °C; N=4
Outline: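 HEK293 cells coexpressing WT or mutant AT1R, β-arrestin1-RlucII and endosomal FYVE-eGFP were reseeded next day on poly-L-ornithine plates (~25,000/well). […] Coelenterazine 400a (5 µM final) was added 2 min before reading (410/80 and 515/30 nm). Results are given as fold of untreated BRET; N=4.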

[10] = test system: AT1R C-terminal tail mutants (p-ERK/t-ERK); assay: ERK phosphorylation Western blot, HEK293 cells, AT1R mutants; format: cell-based, human; conditions: 10 min, N=8-9
Outline: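 HEK293 cells in 6-well plates were lipofectamine 2000-transfected with WT or mutant AT1R, with DNA adjusted to matched expression. Medium was refreshed on day 1. […] RIPA lysates with protease/phosphatase inhibitors were run on SDS-PAGE/PVDF and probed for phospho-ERK1/2 (1:1000) versus total ERK1/2 (1:2000) overnight at 4 °C.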

AT1R mutants / GRK3 = assay: GRK3 recruitment BRET assay, AT1R mutants; format: cell-based, human; conditions: GRKΔ4 cells; AngII 1 μM, TRV023 10 μM; 5 min
Outline: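 HEK293 cells lacking GRK2/3/5/6 PEI-transfected with WT or mutant AT1R-Rluc8 (DNA adjusted to equalise expression) and 1 µg GRK3-YFP (C-terminal tag). Replated after 24 h at 50,000/well in starvation MEM with 2% FBS. […] Read at 37°C, 530/480 nm; net BRET = ligand minus vehicle.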

[11] = test system: AT1R C-terminal tail mutants (PROX, MID, DIST, NULL); assay: Intramolecular FlAsH BRET; format: cell-based, human; conditions: HEK293 cells, 10 min, N=4
[12] = test system: AT1R-PROX mutant (nuclear ERK activity); assay: Nuclear ERK BRET; format: cell-based, human; conditions: HEK293T cells; AngII 1 μM; 5 min; vs WT receptor
Outline: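 WT or mutant AT1R (DNA adjusted for expression) PEI-co-transfected with 50 ng nuclear-localised EKAR biosensor with a NanoLuciferase donor. After 24 h, replated at 50,000/well in starvation MEM with 0.5% FBS, ± PTX 200 ng/mL. […] Read at 37°C, 530/480 nm; net BRET = ligand minus vehicle.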

AT1R / GRKs = conditions: cited from earlier work

For `CCCc1nc2c(C)cc(-c3nc4ccccc4n3C)cc2n1Cc1ccc(-c2ccccc2C(=O)O)cc1` [Telm, telmisartan], the “ERK activation in GqKO cells” value ([1]; 10 min, N=7-8) was “did not induce ERK activation”.

For “angiotensin II (DRVYIHPF; Angiotensin-2; UniProt P01019 25-32, looked up) [AngII]”, the “GRK2 recruitment, AT1R WT” value (AT1R WT / GRK2) was “robust recruitment”, the “EC50 of Ca2+ response” value [2] was “no difference in EC50” and the “maximal Ca2+ response, AT1R-PROX” value [2] was “reduced maximal Ca^2+ response”. The “β-arrestin recruitment (net BRET), AT1R-DIST” value ([3]; AT1R-DIST mutant) was “robust β-arrestin recruitment”, the “reduction of β-arrestin recruitment, MID sites mutated” value ([3]; AT1R-MID mutant) was 50% and the “reduction of β-arrestin recruitment, PROX sites mutated” value ([3]; AT1R-PROX mutant) was 50%. For the same compound, the “allosteric interaction with β-arrestin” value (AT1R / β-arrestin) was “somewhat stronger allosteric interaction with β-arrestin than does TRV023”, the “β-arrestin2 conformation, six FlAsH sensor profile” value (WT AT1R [4]) was “distinct β-arrestin conformations” and the “FlAsH4 BRET signal” value (WT AT1R [4]; Telm 10 μM) was “significant decrease in BRET compared to the shape profile induced by Telm”. For the same compound, the “AT1R internalization: requirement of DIST phosphorylation” value [5] was “largely dispensable”, the “AT1R internalization: requirement of PROX and MID phosphorylation” value [5] was “required for AT1R internalization” and the “phosphorylation in DIST region” value ([6]; DIST region) was “comparable amounts of phosphorylation in the DIST region”. The “phosphorylation in PROX region” value ([6]; PROX: Ser326, Ser328, Ser331, Thr332) was “The magnitude of increase was greatest in the proximal region of the tail; also recorded: the greatest increase in receptor phosphorylation occurred in the PROX region”, the “ERK activation in GqKO cells” value ([1]; 10 min, N=7-8) was “substantially lower in GqKO cells compared to WT cells” and the “ERK activation in GqKO cells, PROX mutant” value ([1]; HEK293 GqKO cells, AT1R-PROX, 10 min, N=7-8) was “most impairment relative to WT cells; also recorded: more substantially diminished in cells lacking Gq”. For the same compound, the “EC50 of G protein activation, AT1R mutants” value (AT1R mutants (Gq)) was “No difference in EC50”, the “β-arrestin recruitment (net BRET)” value (WT AT1R [7]) was “robust β-arrestin recruitment” and the “nuclear ERK activation” value ([8]; HEK293T cells, AT1R WT and all AT1R mutants, AngII 1 μM, 5 min, net BRET) was “increase in ERK activation”. The “ERK phosphorylation (p-ERK/t-ERK)” value (WT AT1R (p-ERK/t-ERK)) was “significant increase in ERK phosphorylation”, the “GRK2 recruitment, DIST mutant” value (AT1R mutants / GRK2) was “significantly impaired” and the “GRK2 recruitment, MID mutant” value (AT1R mutants / GRK2) was “significantly impaired”. The “GRK2 recruitment, PROX mutant” value (AT1R mutants / GRK2) was “robust recruitment”, the “AT1R internalization: requirement of DIST phosphorylation” value [9] was “largely dispensable” and the “ERK phosphorylation, AT1R-MID” value ([10]; AT1R-MID vs WT AT1R) was “somewhat higher activation of ERK phosphorylation”. For the same compound, the “ERK phosphorylation, all phosphorylation-deficient mutants” value ([10]; AngII 1 μM, TRV023 10 μM) was “largely similar to that of the WT AT1R”, the “GRK3 recruitment, MID mutant” value (AT1R mutants / GRK3) was “impaired in response to TRV023, but not AngII” and the “β-arrestin2 FlAsH profile, AT1R-DIST” value [11] was “more comparable to that of the WT AT1R”. For the same compound, the “nuclear ERK response, PROX mutant” value [12] was “significantly impaired ERK response compared to WT receptor” and the GRK recruitment (AT1R / GRKs) was “recruits GRK2/3 and GRK5/6”.

For pertussis toxin [PTX], the “inhibition of AngII-induced ERK activation by PTX” value ([1]; GqKO cells, PTX pretreatment before AngII, WT and mutant AT1Rs) was “largely blocked AngII-induced ERK activation”, the “PTX block of AngII-stimulated nuclear ERK” value ([8]; PTX 200 ng/mL pretreatment, stimulated by AngII, WT and mutant receptors) was “about 50%” and the “PTX block of TRV023-stimulated nuclear ERK” value ([8]; PTX 200 ng/mL pretreatment, stimulated by TRV023, WT and mutant receptors) was “about 50%”.
